Source: ChEMBL document CHEMBL1140812, “Synthesis of genistein derivatives and determination of their protective effects against vascular endothelial cell damages caused by hydrogen peroxide” (Bioorg Med Chem Lett, 2008)
Active and inactive are the calls of the source. The rule behind the calls is not given here.

tested on: HUVE12; test: Reversal of hydrogen peroxide-induced LDH activity in human HUVE12 cells; format: functional, cell-based
How it was run: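 HUVE-12 cells pretreated 30 min with compound (0.1–10.0 µM) or 0.02% DMSO vehicle, then 1 mM H2O2 for 24 h at 37 °C. Medium sampled before harvest; LDH activity measured by colorimetric kit as a marker of cell injury. Average of three experiments.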

Structure (SMILES) | Activity
CCCCCCCCCOc1ccc(-c2coc3cc(OC(F)F)cc(OCCCCCCCCC)c3c2=O)cc1 | Active
COc1ccc(-c2coc3cc(OC(F)F)cc(OC)c3c2=O)cc1 | Active
CCCCCCCCOc1ccc(-c2coc3cc(OC(F)F)cc(OCCCCCCCC)c3c2=O)cc1 | Active
CCCCCCCOc1ccc(-c2coc3cc(OC(F)F)cc(OCCCCCCC)c3c2=O)cc1 | Active
CCOc1ccc(-c2coc3cc(OC(F)F)cc(OCC)c3c2=O)cc1 | Active
O=c1c(-c2ccc(OC(F)F)cc2)coc2cc(OC(F)F)cc(O)c12 | Active
CCCOc1ccc(-c2coc3cc(OC(F)F)cc(OCCC)c3c2=O)cc1 | Active
O=c1c(-c2ccc(O)cc2)coc2cc(OC(F)F)cc(O)c12 | Active
CC(C)C/C=C/Oc1ccc(-c2coc3cc(OC(F)F)cc(O/C=C/CC(C)C)c3c2=O)cc1 | Active
O=c1c(-c2ccc(O)cc2)coc2cc(O)cc(O)c12 | Active
O=c1c(-c2ccc(OCc3ccccc3)cc2)coc2cc(OC(F)F)cc(OCc3ccccc3)c12 | Active

tested on: HUVE12; test: Protection against hydrogen peroxide-induced apoptosis in human HUVE12 cells; format: functional, cell-based
How it was run: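 HUVE-12 cells in DMEM with 10% newborn calf serum at 37 °C, 5% CO2. Pretreated 30 min with compound (0.1, 1.0, 10.0 µM; also 0.1–10.0 µM series) or 0.02% DMSO vehicle, then 1 mM H2O2 for 24 h. Trypsinized, fixed in 70% ice-cold ethanol, stained with PI/RNase A 15 min at 37 °C; apoptosis by flow cytometry. Three independent experiments.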

Structure (SMILES) | Activity
COc1ccc(-c2coc3cc(OC(F)F)cc(OC)c3c2=O)cc1 | Active
